The source made the active and inactive calls. No cut-off for these calls is given here.
Tests used:
[1] = target: Histone deacetylase 2 (Homo sapiens) (UniProt Q92769); assay: Inhibition of human recombinant HDAC2 using fluorogenic peptide p53 residues 379-382 (RHKK(Ac)AMC) as residues at 10 uM mins by fluorescence method
Procedure, shortened: (§1)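 Selectivity profile across HDAC isoforms 1–11 at a single concentration of 10 μM, run in duplicate.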

[2] = target: Histone deacetylase 3 (Homo sapiens) (UniProt O15379); assay: Inhibition of human recombinant HDAC3 using fluorogenic peptide p53 residues 379-382 (RHKK(Ac)AMC) as residues at 10 uM by fluorescence method; procedure, shortened: as §1
[3] = target: Histone deacetylase 5 (Homo sapiens) (UniProt Q9UQL6); assay: Inhibition of human recombinant HDAC5 using fluorogenic trifluoroacetyl lysine as substrate at 10 uM by fluorescence method; procedure, shortened: as §1
[4] = target: T1, Protein deacetylase HDAC6 (Homo sapiens) (UniProt Q9UBN7); assay: Inhibition of human recombinant HDAC6 using fluorogenic peptide p53 residues 379-382 (RHKK(Ac)AMC) as residues at 10 uM by fluorescence method; procedure, shortened: as §1
T1 sequence (whole entry): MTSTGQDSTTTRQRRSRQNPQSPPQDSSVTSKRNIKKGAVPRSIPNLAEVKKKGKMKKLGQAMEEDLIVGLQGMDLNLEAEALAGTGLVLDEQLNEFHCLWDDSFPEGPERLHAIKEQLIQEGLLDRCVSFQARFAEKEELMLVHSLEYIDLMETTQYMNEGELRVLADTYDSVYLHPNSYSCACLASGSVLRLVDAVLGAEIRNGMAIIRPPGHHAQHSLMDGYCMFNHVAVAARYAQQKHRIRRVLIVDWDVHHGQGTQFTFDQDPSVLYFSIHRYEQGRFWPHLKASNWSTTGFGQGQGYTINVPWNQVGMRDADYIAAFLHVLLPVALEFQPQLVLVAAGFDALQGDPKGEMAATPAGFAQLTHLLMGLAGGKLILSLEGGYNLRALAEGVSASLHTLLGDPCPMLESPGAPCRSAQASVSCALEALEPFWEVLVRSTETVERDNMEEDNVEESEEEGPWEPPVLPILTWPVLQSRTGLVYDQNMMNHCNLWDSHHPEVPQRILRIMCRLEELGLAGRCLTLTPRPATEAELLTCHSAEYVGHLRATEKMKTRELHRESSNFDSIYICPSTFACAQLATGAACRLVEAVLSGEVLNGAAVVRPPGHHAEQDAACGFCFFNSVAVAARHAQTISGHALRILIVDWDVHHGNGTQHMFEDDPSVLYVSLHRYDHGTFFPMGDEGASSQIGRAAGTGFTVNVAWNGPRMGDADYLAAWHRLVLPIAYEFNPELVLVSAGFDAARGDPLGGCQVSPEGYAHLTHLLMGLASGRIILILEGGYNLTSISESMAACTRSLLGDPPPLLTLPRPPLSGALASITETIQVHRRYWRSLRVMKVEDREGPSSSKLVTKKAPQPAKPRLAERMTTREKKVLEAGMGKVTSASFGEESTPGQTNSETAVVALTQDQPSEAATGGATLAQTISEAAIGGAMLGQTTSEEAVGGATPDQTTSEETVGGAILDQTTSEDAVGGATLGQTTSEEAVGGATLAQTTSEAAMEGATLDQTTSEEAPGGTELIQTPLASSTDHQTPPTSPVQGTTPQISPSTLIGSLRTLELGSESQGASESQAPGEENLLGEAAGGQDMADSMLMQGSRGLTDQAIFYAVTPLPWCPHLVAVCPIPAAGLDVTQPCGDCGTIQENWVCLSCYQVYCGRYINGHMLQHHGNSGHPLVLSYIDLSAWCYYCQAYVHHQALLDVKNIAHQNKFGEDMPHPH

[5] = target: T2, Polyamine deacetylase HDAC10 (Homo sapiens) (UniProt Q969S8); assay: Inhibition of human recombinant HDAC10 using fluorogenic peptide p53 residues 379-382 (RHKK(Ac)AMC) as residues at 10 uM by fluorescence method; procedure, shortened: as §1
T2 sequence (whole entry): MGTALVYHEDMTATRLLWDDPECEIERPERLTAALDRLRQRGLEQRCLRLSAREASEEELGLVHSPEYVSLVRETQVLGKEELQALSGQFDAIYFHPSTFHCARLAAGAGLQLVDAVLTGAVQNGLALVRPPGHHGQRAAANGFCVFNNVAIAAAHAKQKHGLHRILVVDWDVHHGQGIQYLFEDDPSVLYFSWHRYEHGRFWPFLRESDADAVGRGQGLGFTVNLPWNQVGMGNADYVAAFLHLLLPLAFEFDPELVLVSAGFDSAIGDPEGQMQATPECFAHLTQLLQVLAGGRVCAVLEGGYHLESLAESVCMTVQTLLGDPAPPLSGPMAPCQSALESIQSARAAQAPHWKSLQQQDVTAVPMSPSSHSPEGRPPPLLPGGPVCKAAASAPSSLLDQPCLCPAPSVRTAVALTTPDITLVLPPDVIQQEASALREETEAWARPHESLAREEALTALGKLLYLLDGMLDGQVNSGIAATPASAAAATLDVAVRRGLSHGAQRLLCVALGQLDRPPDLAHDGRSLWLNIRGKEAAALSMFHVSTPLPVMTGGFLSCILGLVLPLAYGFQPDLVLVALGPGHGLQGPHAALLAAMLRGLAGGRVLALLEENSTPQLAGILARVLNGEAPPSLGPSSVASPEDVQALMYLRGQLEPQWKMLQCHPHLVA

[6] = target: T3, Histone deacetylase 11 (Homo sapiens) (UniProt Q96DB2); assay: Inhibition of human recombinant HDAC11 using fluorogenic trifluoroacetyl lysine as substrate at 10 uM by fluorescence method; procedure, shortened: as §1
T3 sequence (whole entry): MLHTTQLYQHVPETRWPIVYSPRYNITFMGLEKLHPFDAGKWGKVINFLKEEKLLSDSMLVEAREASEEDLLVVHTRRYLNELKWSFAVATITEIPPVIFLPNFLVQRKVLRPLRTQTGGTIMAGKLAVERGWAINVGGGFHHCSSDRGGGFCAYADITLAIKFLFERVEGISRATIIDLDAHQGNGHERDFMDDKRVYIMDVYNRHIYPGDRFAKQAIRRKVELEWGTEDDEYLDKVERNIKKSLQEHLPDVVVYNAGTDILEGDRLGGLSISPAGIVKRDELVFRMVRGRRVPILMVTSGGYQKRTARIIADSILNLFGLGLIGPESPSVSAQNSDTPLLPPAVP

N9 = assay: Immunomodulatory activity in mouse N9 cells assessed as reduction in LPS-induced iNOS expression at 5 to 25 uM incubated for 24 hrs by Western blot analysis; format: functional, cell-based
Procedure, shortened: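 N9 mouse microglial cells stimulated with LPS (100 ng/mL) and treated at 5 and 25 μM. iNOS and MRC1 levels were read by Western blot with GAPDH as loading control. Densitometry is expressed as percentage of LPS-only cells, as mean ± SE of three independent experiments.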

Rattus norvegicus = species: Rattus norvegicus; assay: Neuroprotective activity against low serum/K+ deprivation-induced toxicity in rat CGN cells assessed as increase in cell viability at 5 to 25 uM pre-treated for 6 hrs followed by 24 hrs co-treatment with serum/K+ starvation and measured after 24 hrs by MTT assay; format: functional, cell-based
Procedure, shortened: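 Primary rat cerebellar granule neurons were pretreated for 6 h, then cotreated for 24 h under low-serum and K+ deprivation to induce death. Viability was compared with control and deprivation-only conditions, with tacrine as reference compound.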

Chain of Histone deacetylase 3 (Homo sapiens) (O15379 whole entry, the tested form may be a part): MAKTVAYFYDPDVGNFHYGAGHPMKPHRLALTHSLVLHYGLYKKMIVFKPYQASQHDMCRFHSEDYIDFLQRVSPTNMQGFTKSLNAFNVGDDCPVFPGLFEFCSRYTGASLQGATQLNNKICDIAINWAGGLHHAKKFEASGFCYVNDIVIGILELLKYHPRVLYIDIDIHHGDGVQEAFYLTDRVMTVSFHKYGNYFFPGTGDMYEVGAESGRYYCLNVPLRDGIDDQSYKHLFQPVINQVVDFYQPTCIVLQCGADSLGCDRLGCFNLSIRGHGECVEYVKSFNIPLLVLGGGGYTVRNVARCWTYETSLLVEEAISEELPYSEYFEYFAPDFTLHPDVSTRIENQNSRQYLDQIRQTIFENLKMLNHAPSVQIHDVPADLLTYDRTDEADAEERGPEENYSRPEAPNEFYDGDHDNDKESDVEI
Chain of Histone deacetylase 2 (Homo sapiens) (Q92769 whole entry, the tested form may be a part, canonical isoform): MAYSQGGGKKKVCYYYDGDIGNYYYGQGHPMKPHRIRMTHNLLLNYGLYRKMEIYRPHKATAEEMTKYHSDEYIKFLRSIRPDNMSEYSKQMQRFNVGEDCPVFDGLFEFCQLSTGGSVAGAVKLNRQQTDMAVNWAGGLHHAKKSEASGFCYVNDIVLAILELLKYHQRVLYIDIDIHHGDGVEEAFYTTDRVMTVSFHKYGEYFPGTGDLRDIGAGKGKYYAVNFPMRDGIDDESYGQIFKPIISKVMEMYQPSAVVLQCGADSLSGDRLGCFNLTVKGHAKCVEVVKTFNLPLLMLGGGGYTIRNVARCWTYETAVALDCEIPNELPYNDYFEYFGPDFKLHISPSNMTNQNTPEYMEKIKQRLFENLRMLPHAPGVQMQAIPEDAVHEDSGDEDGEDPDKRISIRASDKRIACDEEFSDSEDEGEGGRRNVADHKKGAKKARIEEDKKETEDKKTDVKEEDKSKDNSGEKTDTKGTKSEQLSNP
Chain of Histone deacetylase 5 (Homo sapiens) (Q9UQL6 whole entry, the tested form may be a part): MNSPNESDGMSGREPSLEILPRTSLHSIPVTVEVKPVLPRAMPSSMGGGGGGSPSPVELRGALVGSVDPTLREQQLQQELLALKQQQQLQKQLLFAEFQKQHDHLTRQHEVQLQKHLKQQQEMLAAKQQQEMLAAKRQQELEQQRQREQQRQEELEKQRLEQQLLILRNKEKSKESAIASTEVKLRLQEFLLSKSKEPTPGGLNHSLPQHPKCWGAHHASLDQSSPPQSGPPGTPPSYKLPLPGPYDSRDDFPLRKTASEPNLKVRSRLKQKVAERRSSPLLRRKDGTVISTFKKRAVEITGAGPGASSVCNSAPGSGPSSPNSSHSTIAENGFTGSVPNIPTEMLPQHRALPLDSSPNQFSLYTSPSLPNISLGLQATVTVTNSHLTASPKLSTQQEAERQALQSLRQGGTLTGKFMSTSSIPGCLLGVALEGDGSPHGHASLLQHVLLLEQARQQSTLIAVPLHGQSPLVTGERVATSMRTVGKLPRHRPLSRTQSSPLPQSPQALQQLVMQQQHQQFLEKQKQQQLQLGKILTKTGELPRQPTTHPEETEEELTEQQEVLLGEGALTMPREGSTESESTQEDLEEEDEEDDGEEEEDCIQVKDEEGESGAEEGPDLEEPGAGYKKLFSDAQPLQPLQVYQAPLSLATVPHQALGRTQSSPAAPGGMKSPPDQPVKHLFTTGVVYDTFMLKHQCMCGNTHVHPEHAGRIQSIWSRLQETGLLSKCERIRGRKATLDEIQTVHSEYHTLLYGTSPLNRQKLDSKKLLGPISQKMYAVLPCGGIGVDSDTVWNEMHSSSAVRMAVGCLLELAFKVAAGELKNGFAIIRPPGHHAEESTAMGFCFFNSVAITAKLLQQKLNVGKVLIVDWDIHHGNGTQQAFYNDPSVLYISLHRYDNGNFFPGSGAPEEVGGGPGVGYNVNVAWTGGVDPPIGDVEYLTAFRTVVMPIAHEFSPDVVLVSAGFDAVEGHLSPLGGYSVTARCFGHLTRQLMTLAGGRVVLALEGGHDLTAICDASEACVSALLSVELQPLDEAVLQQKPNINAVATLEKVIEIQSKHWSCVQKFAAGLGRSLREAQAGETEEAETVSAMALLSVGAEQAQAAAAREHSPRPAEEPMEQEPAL

| inhibition [1] | inhibition [2] | inhibition [3] | inhibition [4] | inhibition [5] | inhibition [6] | Compound | Activity (N9) | Activity (Rattus norvegicus) |
| --- | --- | --- | --- | --- | --- | --- | --- | --- |
| inactive | inactive | inactive | Active | inactive | inactive | COC(=O)c1c(CCCCCCCC(=O)NO)cccc1OC | Active | inactive |
| inactive | inactive | inactive | Active | inactive | inactive | COc1cccc(CCCCCCCC(=O)NO)c1 | Active | inactive |

— ChEMBL document CHEMBL4433221, “Novel Sustainable-by-Design HDAC Inhibitors for the Treatment of Alzheimer's Disease” (ACS Med Chem Lett, 2019)
